Experimental data published in ChEMBL document CHEMBL1221202, “Small-molecule pheromones that control dauer development in Caenorhabditis elegans” (Nat Chem Biol, 2007).
Calls of active or inactive are those of the source. The rule behind the calls is not given here.

Assays:
Caenorhabditis elegans [1] = assay: Induction of dauer formation in wild type Caenorhabditis elegans Bristol […] at 25 degC; assay type: functional, organism-based
Procedure, shortened: (§1)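 Wild-type N2 eggs were laid on plates containing a range of ascaroside concentrations plus a little food, then held at 20 °C or 25 °C, and percent dauer formation was scored. Each value is the mean of three experiments. EC50 was taken as half-maximal activity from a sigmoidal fit with the lower limit fixed at 0 and the upper limit left free.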

Caenorhabditis elegans [2] = assay: Induction of dauer formation in wild type Caenorhabditis elegans Bristol […] at 20 degC; assay type: functional, organism-based; procedure, shortened: as §1
Caenorhabditis elegans [3] = assay: Induction of dauer formation in Caenorhabditis elegans Bristol daf-7(1372) mutant at 20 degC; assay type: functional, organism-based
Procedure, shortened: (§2)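 Dauer formation assay: eggs were laid on agar plates containing a range of ascaroside concentrations plus a small amount of food, and percent dauer formation was scored. Stock worms were maintained at 20–23 °C on NG plates made with Noble agar and seeded with E. coli OP50.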

Caenorhabditis elegans [4] = assay: Induction of dauer formation in Caenorhabditis elegans Bristol osm-9(ky10) mutant at 20 degC; assay type: functional, organism-based; procedure, shortened: as §2
Caenorhabditis elegans [5] = assay: Induction of dauer formation in Caenorhabditis elegans Bristol ocr-2(ak47) mutant at 20 degC; assay type: functional, organism-based; procedure, shortened: as §2
Caenorhabditis elegans [6] = assay: Induction of dauer formation in Caenorhabditis elegans Bristol tax-2(p691) mutant at 20 degC; assay type: functional, organism-based; procedure, shortened: as §2
Caenorhabditis elegans [7] = assay: Induction of dauer formation in Caenorhabditis elegans Bristol tax-4(p678) mutant at 20 degC; assay type: functional, organism-based; procedure, shortened: as §2
Caenorhabditis elegans [8] = assay: Induction of dauer formation in Caenorhabditis elegans Bristol egl-4(ks61) mutant at 20 degC; assay type: functional, organism-based; procedure, shortened: as §2
Caenorhabditis elegans [9] = assay: Induction of dauer formation in wild type Caenorhabditis elegans Bristol N2 at 73 uM

Row | Compound | EC50 (Caenorhabditis elegans [1]) [nM] | EC50 (Caenorhabditis elegans [2]) [nM] | Activity (Caenorhabditis elegans [3]) | Activity (Caenorhabditis elegans [4]) | Activity (Caenorhabditis elegans [5]) | Activity (Caenorhabditis elegans [6]) | Activity (Caenorhabditis elegans [7]) | Activity (Caenorhabditis elegans [8]) | Activity (Caenorhabditis elegans [9])
1 | C[C@H](CCCC/C=C/C(=O)O)O[C@@H]1O[C@@H](C)[C@H](O)C[C@H]1O | 370 | 1100 | inactive | inactive | inactive | inactive | inactive | inactive | Active
2 | CC(=O)CC[C@@H](C)O[C@@H]1O[C@@H](C)[C@H](O)C[C@H]1O | 120 | 460 | inactive | inactive | inactive | inactive | inactive | inactive | Active
3 | C[C@H](CCCCC(=O)O)O[C@@H]1O[C@@H](C)[C@H](O)C[C@H]1O [DAUMONE] | 18000 | 88000 | inactive | inactive | inactive | inactive | inactive | inactive | 
